Compounds with a hit are over-represented: about 5.4% of the library has one in this group of screens.
aSyn UTR inh – MLPCN primary screen, SNCA 5' untranslated region | AID 1813 | inhibition, % (tested at 7.5 µM) | alpha-synuclein 5'UTR reporter, inhibitor activity | 0.82% of 300,000 active; in the data active = inhibition above about 60%; inconclusive = no clear call, values can overlap the other calls;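 note: H4 neuroglioblastoma cells stably carrying SNCA 5'UTR luciferase fusion; 0% = DMSO wells and 100% = positive control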
SKKanGAS inh – inhibitors of SKKanGAS S. pyogenes growth in kanamycin (SK-promoter or general growth effect) | BacTiter-Glo, 6 h | inhibition, % at 7.5 µM | 1.3% of 300,000 active | AID 1662;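 active = mean replicate score, as percent of positive control median, at least 50; inconclusive = mean below 50 but one replicate at or above 50; inactive = mean and every replicate below 50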;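 note: strain carries kanamycin resistance gene driven by streptokinase promoter and grows in 40 µg/ml kanamycin; loss of luminescence reflects streptokinase promoter inhibition or plain growth inhibition; 0% = median of DMSO wells and 100% = positive control at its reference dose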
CSC inhib – blocks cancer stem cells | AID 2717 | cancer stem cell-like cells viability, luminescence | inhibition, % at 7.5 µM | 1.1% of 300,000 active; in the data active = inhibition above about 75%; inconclusive = no clear call, values can overlap the other calls; tested in HMLE shEcad cells
Mdm2-MdmX inh – inhibitors of human Mdm2/MdmX interaction; O15151+Q00987; SaOS-2 split-luciferase Mdm2/MdmX complementation, luminescence; inhibition, % at 8 µM; 3% of 330,000 active; AID 485346;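 active = inhibition of at least 50% at 8 µM in the primary screen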
Target sequence (O15151 whole entry, looked up): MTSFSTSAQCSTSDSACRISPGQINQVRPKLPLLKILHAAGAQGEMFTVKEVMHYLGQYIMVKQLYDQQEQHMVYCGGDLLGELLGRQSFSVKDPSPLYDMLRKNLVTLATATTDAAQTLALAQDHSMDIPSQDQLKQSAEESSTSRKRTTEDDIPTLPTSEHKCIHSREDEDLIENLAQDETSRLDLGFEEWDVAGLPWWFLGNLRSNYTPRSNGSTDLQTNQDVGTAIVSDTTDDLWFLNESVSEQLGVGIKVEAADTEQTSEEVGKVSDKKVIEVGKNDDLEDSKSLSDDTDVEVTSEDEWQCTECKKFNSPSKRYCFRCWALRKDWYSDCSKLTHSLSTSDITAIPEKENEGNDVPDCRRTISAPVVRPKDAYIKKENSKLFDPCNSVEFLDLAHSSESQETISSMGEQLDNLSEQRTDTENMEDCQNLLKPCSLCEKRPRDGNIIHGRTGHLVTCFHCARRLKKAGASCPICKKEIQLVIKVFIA
Target sequence (Q00987 whole entry, looked up): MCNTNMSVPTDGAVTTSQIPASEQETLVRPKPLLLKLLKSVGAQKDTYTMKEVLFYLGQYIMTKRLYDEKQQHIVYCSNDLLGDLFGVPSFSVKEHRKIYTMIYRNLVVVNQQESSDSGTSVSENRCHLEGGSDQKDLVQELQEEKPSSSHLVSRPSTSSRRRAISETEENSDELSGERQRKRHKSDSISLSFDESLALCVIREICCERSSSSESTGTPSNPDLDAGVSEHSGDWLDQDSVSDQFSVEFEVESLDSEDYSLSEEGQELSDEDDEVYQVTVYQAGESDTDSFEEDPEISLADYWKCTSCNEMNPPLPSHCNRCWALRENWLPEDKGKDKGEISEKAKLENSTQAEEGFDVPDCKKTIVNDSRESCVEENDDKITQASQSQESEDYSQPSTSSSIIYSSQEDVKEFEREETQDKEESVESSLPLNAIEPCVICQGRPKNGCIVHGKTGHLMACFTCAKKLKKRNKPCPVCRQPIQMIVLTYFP
T cruzi repl – T. cruzi replication inhibition; T. cruzi beta-gal in NIH3T3, luminescence, 90 h; inhibition, % (test concentration not listed); 1.4% of 300,000 active;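 active = mean inhibition across valid replicates above about 55%, limit read from the data; inconclusive = mean below that limit but half or more replicates reach it; inactive = mean below it, under half of replicates reach it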;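 note: signal also drops with host cell toxicity which is not excluded here; 0% = plate median of DMSO wells and 100% = zero luminescence signal; higher percent means less beta-gal luminescence so fewer parasites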
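Test system: β-gal T. cruzi (Tulahuen C4) inside NIH/3T3 cells / Quantity: 5,000 cells/well / Measured by: luminescence from GalScreen with 0.05% NP40, read after 60 min / Medium: DMEM plus 2% FBS / Measure: parasite load inhibition, % / Reagent: Tulahuen C4 trypomastigotes, 5000/well / Schedule: co-culture of at least 90 h after 3 h attachment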
Mdm2 MdmX conf – human Mdm2/MdmX binding inhibition, confirmed. AID 489028. shares compounds with Mdm2-MdmX inh. inhibition, % at 8 µM. luminescent assay. 55% of 10,000 active; in the data active = inhibition above about 40%
FLuc counter – full-length luciferase inhibition in Mdm2/MdmX counter-screen; shares compounds with Mdm2-MdmX inh; SaOS-2 full-length luciferase counterscreen, luminescence; inhibition, % at 8 µM; 77% of 6,200 active; AID 504607;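 active = mean inhibition at 8 µM reaching about 37%, which flags the compound as non-specific, limit read from the data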;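 note: p53-null SaOS-2 cells with luciferase driven by a doxycycline-inducible promoter; compound on cells about two nights before reading with doxycycline added after day one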
An asterisk follows results filed as active; ? = inconclusive; . = not tested or not shown.

SMILES	aSyn UTR inh	SKKanGAS inh	CSC inhib	Mdm2-MdmX inh	T cruzi repl	Mdm2 MdmX conf	others
Oc1ccc(C[C@H]2CNCCN2CCCCC2CCCCC2)cc1	-6	12	3	72*	13	11
O=C(Nc1ccc(S(=O)(=O)Nc2nccs2)cc1)c1cccc(N2C(=O)c3ccccc3C2=O)c1	6	7	1	9	-13	.
Cc1nnc2c(Oc3ccccc3)nc3ccccc3n12	0	3	-14	16	-7	.
Cc1conc1NC(c1cccs1)c1ccc2cccnc2c1O (configuration not stated)	66*	100*	101*	63*	29	50*	FLuc counter=32
O=C(Nc1nccs1)c1cccc(N2C(=O)c3cccc4c([N+](=O)[O-])ccc(c34)C2=O)c1	-6	26	36	87*	32	9
COc1ccc(OCCn2cc(/C=C(\C#N)C(=O)NCc3ccco3)c3ccccc32)cc1	46	-8	2	75*	-1	42*	FLuc counter=51*
Cc1ccc(S(=O)(=O)Nc2ccc(NC(=O)Nc3cccc(C(F)(F)F)c3)cc2)cc1	-10	-15	96*	85*	-3	46*	FLuc counter=77*
O=C(CS(=O)(=O)c1ccccc1)Nc1ccc(Cl)cn1	-27	2	0	-5	-9	.
COc1ccc2nc(-n3c(O)c(C4=c5ccccc5=NC4=O)[nH]c3=S)sc2c1	-74	104*	111*	.	-4	.
COc1ccc2c(c1)c(C(=O)N/N=C/c1ccc(Br)cc1)c(C)n2C	-116	8	47	56*	10	39	FLuc counter=54*
COc1ccc(C(=O)O)cc1S(=O)(=O)Nc1ccccc1-c1ccccc1	-16	1	-2	-18	-17	.
COc1nc(N/N=C/c2ccc(-c3ccccc3[N+](=O)[O-])o2)nc(N2CCOCC2)n1	-105	3	-13	-30	-12	.
COc1ccc(-c2ccc3c(c2)S(=O)(=O)c2cccc(C(=O)NC[C@@H]4CCCO4)c2C3=O)cc1OC	.	.	-16	35	.	.
CCCCN(CC)CCNC(=O)c1cc2c(=O)n(CC)c3ccccc3c2s1	-274	-1	-2	73*	37	52*	FLuc counter=66*
CCCC1Cc2nc(Cl)c(C#N)cc2CO1 (configuration not stated)	6	6	-4	10	1	.
COC(=O)C1=C(C(=O)OC)[C@@H]2N(Cc3ccccc3)c3ccccc3[C@@]23C[C@@H](C(=O)OC)N(C(=O)NC(C)(C)C)C3=N1	8	0	-5	9	13	.
Cc1c(Cl)ccc2c(C(=O)NCCN3CCCCC3)cc(-c3ccccn3)nc12	27	1	19	50	-7	34	FLuc counter=61*
Cc1ccc(C(=O)O/N=C(\N)c2ccccn2)cc1	65*	4	17	91*	4	89*	FLuc counter=34
COCC(C)n1c(SCC(=O)Nc2sccc2C(N)=O)nc2ccccc2c1=O (configuration not stated)	.	.	-9	6	.	.
CC(C)(C)c1ccc(-c2cc(-c3ccccc3O)[nH]n2)cc1	-33	104*	43	58*	16	65*	FLuc counter=139*
Cn1cnc([N+](=O)[O-])c1S(=O)(=O)c1cccc(Cl)c1	-3	5	33	68*	26	34	FLuc counter=21
O=C(/C=C/c1ccco1)NC(=S)Nc1cccc(-c2nc3ccccc3o2)c1	4	17	71	59*	-48	53*	FLuc counter=92*
CCS(=O)(=O)c1nnnn1-c1ccccc1S(C)(=O)=O	-174	-13	-3	60*	-8	63*	FLuc counter=34
CCC(NC(=O)CN1CCN(C(=O)c2cccs2)CC1)c1ccc(C)cc1 (configuration not stated)	.	.	-9	12	.	.
CCCCCCCn1c2c(c(=N)c3ccccc31)CCC2	79*	2	40	89*	67*	71*	FLuc counter=37*
SMILES	aSyn UTR inh	SKKanGAS inh	CSC inhib	Mdm2-MdmX inh	T cruzi repl	Mdm2 MdmX conf	others
CCOc1ccccc1CNS(=O)(=O)c1ccc(-c2cnc(C3CC3)o2)cc1	74*	2	.	61*	-1	60*	FLuc counter=84*
Cc1nc(C(=O)NC2CC2)sc1C1(C)CC(c2cccc([N+](=O)[O-])c2)=NO1 (configuration not stated)	19	3	28	47	-3	.
CC1=Nc2cc(C(=O)NCC3CCCO3)ccc2Sc2ccc(Br)cc21 (configuration not stated)	-113	6	56	56*	9	60*	FLuc counter=61*
CC(C)(C)n1nc(Cc2cccc3ccccc23)c2c(N)ncnc21	12	13	39	54*	40	23
COCCNc1nc2sc3c(c2c(=O)n1Cc1ccco1)CCCCC3	-72	15	55	-115	25	.
COc1ccc(NC(=S)NNC(=O)c2ccco2)c(OC)c1	-9	-2	-3	-11	-5	.
CCOC(=O)CSc1nc2ccccc2c(=O)n1NC(=O)c1ccccc1	-66	4	-2	-73	8	.
O=C(Nc1nc(-c2ccc(Cl)s2)cs1)c1ccco1	-203	13	-9	-54	40	.
O=C(NCCc1ccccc1F)C1CCCN(c2nc3ccccc3s2)C1 (configuration not stated)	-17	8	.	6	8	.
CCN1C(=O)[C@H]2[C@@H](c3ccc(-c4ccc(Cl)c(Cl)c4)cc3)N[C@@](CC(C)C)(C(=O)OC)[C@H]2C1=O	25	18	16	36	8	.
CCN(CC)CCN(C(=O)Cn1nnc(-c2ccc(C)o2)n1)C(C(=O)NC1CCCC1)c1ccc(F)cc1 (configuration not stated)	-1	0	.	-14	-4	.
Oc1ccc(C[C@H]2CNCCN2CCC23CC4CC(CC(C4)C2)C3)cc1	-22	4	30	58*	-5	17
CCOC(=O)c1ccc(Nc2sc(C(=O)c3cccc([N+](=O)[O-])c3)c(N)c2C#N)cc1	24	12	60	75*	0	74*	FLuc counter=44*
O=C(CC1Oc2ccccc2NC1=O)NCc1ccccc1 (configuration not stated)	2	-4	-2	3	-2	.
O=C1N=C(N2CCOCC2)S/C1=C/c1ccc(-c2ccc(F)cc2)o1	-44	10	-22	38	32	.
Cc1[nH]c(=O)c(C(=O)/C=C/c2ccccc2F)c2c1CCCC2	-364	-7	38	80*	?	99*	FLuc counter=53*
O=C(Nc1cccc(Cl)c1)c1ccc(NCCCN2CCOCC2)c([N+](=O)[O-])c1	-7	-10	.	30	24	.
Cc1cc(O)c2c(c1O)C(=O)[C@]13C(=C2O)C(=O)[C@@H]2[C@@H](O)[C@H]1[C@@H]1[C@H](O)[C@H]3C(=O)C3=C(O)c4c(O)cc(C)c(O)c4C(=O)[C@]312	.	.	.	87*	.	85*	FLuc counter=23
O=C(CC1SC(=Nc2ccccc2)N(CCO)C1=O)Nc1ccccc1 (configuration not stated)	13	-9	-11	10	-11	.
O=C(CN(c1cccc(C(F)(F)F)c1)S(=O)(=O)c1ccc(Cl)c([N+](=O)[O-])c1)NCc1ccc(F)cc1	7	3	185*	100*	14	39	FLuc counter=95*
Cc1cc(/C=C2\SC(=S)N(C)C2=O)c(C)n1-c1ccccc1O	-126	88*	98*	86*	28	90*	FLuc counter=108*

Screens from PubChem BioAssay.
